Source: PubChem BioAssay AID588556 (Sanford-Burnham Center for Chemical Genomics, 2011)
The source made the active and inactive calls.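 How the source made its calls: active means IC50 at or below 20 µM in the 24 hour cytotoxicity test; inactive means the rest.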

test system: CHO-CHOP cells viability, ATPLite luminescence, 24 h; experiment: CHO-CHOP cell viability loss – 24 h exposure, ATPLite luminescence, cytotoxicity control for UPR apoptotic arm activator project, SAR follow-up (AID 588556)
Outline: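 Assay system: CHO-CHOP cells | Amount: 500 cells/well | Doses: Dose-response series, final DMSO at most 1% | Controls: Tunicamycin 10 µg/mL final as positive control, DMSO alone as negative | Incubation: 16-18 h cell pre-culture, 24 h compound treatment, 37 °C | Signal: ATPLite 1-Step luminescence | Medium: Serum-supplemented F12 medium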

Row | Structure (SMILES) | IC50
1 | CC(C)(C)C1CCN(S(=O)(=O)c2ccc(NC(=O)c3ccc([N+](=O)[O-])o3)cc2)CC1 | 2420 nM
2 | O=C(Nc1ccc(S(=O)(=O)N2CCC(O)CC2)cc1)c1ccc([N+](=O)[O-])o1 | 45900 nM (inactive)
3 | O=C(Nc1nc2c(F)ccc(F)c2s1)c1ccccn1 | 1670 nM
4 | O=C(Nc1ccc(S(=O)(=O)N2CCOCC2)cc1)c1ccc([N+](=O)[O-])s1 | > 80000 nM (inactive)
5 | O=C(Nc1ccc(S(=O)(=O)N2CCC(Cl)CC2)cc1)c1ccc([N+](=O)[O-])o1 | 66800 nM (inactive)
6 | O=C(Nc1ccc(S(=O)(=O)C2CCOCC2)cc1)c1ccc([N+](=O)[O-])o1 | 66300 nM (inactive)
7 | O=C(Nc1nc2c(F)cccc2s1)c1ccccn1 | 1580 nM
8 | O=C(Nc1nc2cc(F)c(F)cc2s1)c1ccccn1 | 2660 nM
9 | O=C(Nc1nc2c(F)cc(F)cc2s1)c1ccccn1 | 1400 nM
10 | O=C(Nc1nc2cc(F)ccc2s1)c1ccccn1 | 1570 nM
11 | O=C(Nc1ccc(S(=O)(=O)C2CCCCC2)cc1)c1ccc([N+](=O)[O-])o1 | 26700 nM (inactive)
12 | O=C(Nc1ccc(S(=O)(=O)N2CCNCC2)cc1)c1ccc([N+](=O)[O-])o1 | > 80000 nM (inactive)
13 | CC1(C)CCN(S(=O)(=O)c2ccc(NC(=O)c3ccc([N+](=O)[O-])o3)cc2)CC1 | 12600 nM
14 | O=C(Nc1ccc(S(=O)(=O)N2CCOCC2)cc1)c1ccc([N+](=O)[O-])o1 | 53500 nM (inactive)
15 | O=C(Nc1nc2ccc(C(F)(F)F)cc2s1)c1ccccn1 | 1220 nM
16 | CC1CCN(S(=O)(=O)c2ccc(NC(=O)c3ccc([N+](=O)[O-])o3)cc2)CC1 | > 80000 nM (inactive)
17 | O=C(Nc1ccc(S(=O)(=O)N2CCCC2)cc1)c1ccc([N+](=O)[O-])o1 | 25000 nM (inactive)
18 | O=C(Nc1nc2c(F)c(F)ccc2s1)c1ccccn1 | 1680 nM
19 | Cc1cc(C)c2nc(NC(=O)c3ccccn3)sc2c1 | 5310 nM
20 | O=C(Nc1ccc(S(=O)(=O)c2ccccc2)cc1)c1ccc([N+](=O)[O-])o1 | 40400 nM (inactive)
21 | O=C(Nc1ccc(S(=O)(=O)N2CCC3(CCCCC3)CC2)cc1)c1ccc([N+](=O)[O-])o1 | 1160 nM
22 | O=C(Nc1ccc(S(=O)(=O)N2CCC(F)CC2)cc1)c1ccc([N+](=O)[O-])o1 | 32600 nM (inactive)
23 | O=C(Nc1nc2ccc(F)cc2s1)c1ccccn1 | 1930 nM
24 | CC1CN(S(=O)(=O)c2ccc(NC(=O)c3ccc([N+](=O)[O-])o3)cc2)CC(C)O1 (stereo not given) | 51400 nM (inactive)
25 | O=C(Nc1ccc(S(=O)(=O)N2CCCCC2)cc1)c1ccc([N+](=O)[O-])o1 | > 80000 nM (inactive)
26 | O=C(Nc1nc2ccc(Cl)cc2s1)c1ccccn1 | 1230 nM
27 | O=C(Nc1nc2cccc(F)c2s1)c1ccccn1 | 2350 nM
28 | O=C(Nc1nc2c(Cl)cc(Cl)cc2s1)c1ccccn1 | 13300 nM
29 | O=C(Nc1nc2cc(F)cc(F)c2s1)c1ccccn1 | 1830 nM
30 | O=C(Nc1nc2ccc(F)c(F)c2s1)c1ccccn1 | 1420 nM
